The values below come from ChEMBL document CHEMBL1150264, “Design and microwave-assisted synthesis of novel macrocyclic peptides active at melanocortin receptors: discovery of potent and selective hMC5R receptor antagonists” (J Med Chem, 2008).

The source made the active and inactive calls. The rule behind the calls is not given here.

Experiment [1] concerns the target T1, Melanocyte-stimulating hormone receptor (Homo sapiens, UniProt Q01726). As to the kind of experiment: Agonist activity at human melanocortin 1 receptor expressed in HEK293 cells assessed as cAMP accumulation at 10 uM. In kind it is functional, cell-based. The method in brief: (§1)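 cAMP accumulation assay in stably transfected HEK293 cells: 0.5 mM IBMX preincubation, 3 min ligand exposure at 37 °C, [3H]cAMP/PKA binding read-out against a standard curve. The cAMP produced at 10 μM ligand is expressed as percent of that produced by 10 μM MT-II (% max effect).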
(cAMP levels reflect the balance of adenylyl cyclase and phosphodiesterase activity.)
Target sequence in this assay (Q01726 whole entry, looked up): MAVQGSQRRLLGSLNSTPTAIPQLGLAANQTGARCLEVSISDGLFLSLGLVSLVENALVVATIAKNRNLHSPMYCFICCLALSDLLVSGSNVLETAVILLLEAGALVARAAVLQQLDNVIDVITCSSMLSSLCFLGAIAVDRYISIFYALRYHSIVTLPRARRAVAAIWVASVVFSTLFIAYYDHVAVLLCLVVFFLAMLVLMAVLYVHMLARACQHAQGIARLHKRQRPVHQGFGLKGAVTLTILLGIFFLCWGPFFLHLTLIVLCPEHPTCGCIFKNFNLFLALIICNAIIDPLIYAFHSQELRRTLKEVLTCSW

Experiment [2] concerns the target T1, Melanocyte-stimulating hormone receptor. As to the kind of experiment: Agonist activity at human melanocortin 1 receptor expressed in HEK293 cells assessed as cAMP accumulation at 10 uM realtive to MT2. The experiment is classed as functional, cell-based. The method in brief: as §1
Target sequence in this assay (Q01726 whole entry, looked up): as above
In experiment [3] the target is T2, Melanocortin receptor 3 (Homo sapiens, UniProt P41968). As to the kind of experiment: Agonist activity at human melanocortin 3 receptor expressed in HEK293 cells assessed as cAMP accumulation at 10 uM realtive to MT2. The experiment is classed as functional, cell-based. The essentials:
as §1

Experiment [4] concerns the target T3, Melanocortin receptor 4 (Homo sapiens, UniProt P32245). As to the kind of experiment: Agonist activity at human melanocortin 4 receptor expressed in HEK293 cells assessed as cAMP accumulation at 10 uM. The experiment is classed as functional, cell-based. The method in brief:
as §1

Experiment [5] addresses T3, Melanocortin receptor 4. Nature of the experiment: Agonist activity at human melanocortin 4 receptor expressed in HEK293 cells assessed as cAMP accumulation at 10 uM realtive to MT2. The experiment is classed as functional, cell-based. The method in brief:
as §1

Experiment [6] deals with T4, Melanocortin receptor 5 (Homo sapiens, UniProt P33032). As to the kind of experiment: Agonist activity at human melanocortin 5 receptor expressed in HEK293 cells assessed as cAMP accumulation at 10 uM. The experiment is classed as functional, cell-based. The essentials:
as §1

The target in experiment [7] is T4, Melanocortin receptor 5. Nature of the experiment: Agonist activity at human melanocortin 5 receptor expressed in HEK293 cells assessed as cAMP accumulation at 10 uM realtive to MT2. The experiment is classed as functional, cell-based. The method in brief: as §1
Experiment [8] has as its target T4, Melanocortin receptor 5. Nature of the experiment: Antagonist activity at human melanocortin 5 receptor expressed in HEK293 cells. The experiment is classed as functional, cell-based. The method in brief: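 Antagonism at hMC5R in the HEK293 cAMP assay (IBMX, 3 min at 37 °C, [3H]cAMP/PKA read-out). Four antagonist doses spanning 10−10 to 10−6 M were tested against MT-II agonist dose-response curves. pA2 derived by Schild analysis.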

Experiment [9] has as its target T1, Melanocyte-stimulating hormone receptor. As to the kind of experiment: Displacement of [125I]-[Nle4, D-Phe7]alpha-MSH from human melanocortin 1 receptor expressed in HEK293 cells. The experiment is classed as cell-based. The method in brief: (§2)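 Whole HEK293 cells stably expressing each hMCR, seeded 48 h before assay (50000 cells/well), washed in MEM with 25 mM bicarbonate. Cells incubated 40 min at 37 °C with unlabeled peptide plus [125I]-NDP-α-MSH (33.06 pM, 20000 cpm/well) in MEM, 25 mM HEPES pH 7.4, 0.2% BSA, 1 mM 1,10-phenanthroline, leupeptin, bacitracin. Cells washed, lysed with NaOH/Triton X-100, and gamma-counted. IC50 by nonlinear fit, two experiments in triplicate […].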
Background: Displacement assays read how much labelled ligand stays bound in the presence of the test substance.
Target sequence in this assay (Q01726 whole entry): as the sequence (Q01726 whole entry, looked up) above

The target in experiment [10] is T2, Melanocortin receptor 3. As to the kind of experiment: Displacement of [125I]-[Nle4, D-Phe7]alpha-MSH from human melanocortin 3 receptor expressed in HEK293 cells. The experiment is classed as cell-based. The essentials: as §2
The target of experiment [11] is T2, Melanocortin receptor 3. Nature of the experiment: Agonist activity at human melanocortin 3 receptor expressed in HEK293 cells assessed as cAMP accumulation. In kind it is functional, cell-based. The method in brief:
(§3)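 Stably transfected HEK293 cells seeded 48 h before assay (50000 cells/well), rinsed, preincubated 1 min at 37 °C in Earle's balanced salt solution with 0.5 mM IBMX, then given peptide at varying concentrations for 3 min at 37 °C. Stopped with ice-cold Tris/EDTA and boiling 7 min. cAMP measured by [3H]cAMP competition for PKA against a standard curve. EC50 by nonlinear least-squares fit, mean of two experiments in triplicate.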

The target in experiment [12] is T3, Melanocortin receptor 4. As to the kind of experiment: Displacement of [125I]-[Nle4, D-Phe7]alpha-MSH from human melanocortin 4 receptor expressed in HEK293 cells. The experiment is classed as cell-based. The method in brief:
as §2

Experiment [13] addresses T4, Melanocortin receptor 5. As to the kind of experiment: Displacement of [125I]-[Nle4, D-Phe7]alpha-MSH from human melanocortin 5 receptor expressed in HEK293 cells. In kind it is cell-based. The essentials: as §2
Experiment [14] concerns the target T1, Melanocyte-stimulating hormone receptor. Nature of the experiment: Agonist activity at human melanocortin 1 receptor expressed in HEK293 cells assessed as cAMP accumulation. In kind it is functional, cell-based. The essentials: as §3
Target sequence in this assay (Q01726 whole entry): as the sequence (Q01726 whole entry, looked up) above
The target of experiment [15] is T3, Melanocortin receptor 4. As to the kind of experiment: Agonist activity at human melanocortin 4 receptor expressed in HEK293 cells assessed as cAMP accumulation. The experiment is classed as functional, cell-based. The method in brief:
as §3

Experiment [16] concerns the target T4, Melanocortin receptor 5. Nature of the experiment: Agonist activity at human melanocortin 5 receptor expressed in HEK293 cells assessed as cAMP accumulation. The experiment is classed as functional, cell-based. The method in brief:
as §3

The target of experiment [17] is T2, Melanocortin receptor 3. As to the kind of experiment: Displacement of [125I]-[Nle4, D-Phe7]alpha-MSH from human melanocortin 3 receptor expressed in HEK293 cells at 10 uM. In kind it is cell-based.
Experiment [18] addresses T2, Melanocortin receptor 3. As to the kind of experiment: Agonist activity at human melanocortin 3 receptor expressed in HEK293 cells assessed as cAMP accumulation at 10 uM. The experiment is classed as functional, cell-based. The essentials: as §1

T2 sequence (P41968 whole entry): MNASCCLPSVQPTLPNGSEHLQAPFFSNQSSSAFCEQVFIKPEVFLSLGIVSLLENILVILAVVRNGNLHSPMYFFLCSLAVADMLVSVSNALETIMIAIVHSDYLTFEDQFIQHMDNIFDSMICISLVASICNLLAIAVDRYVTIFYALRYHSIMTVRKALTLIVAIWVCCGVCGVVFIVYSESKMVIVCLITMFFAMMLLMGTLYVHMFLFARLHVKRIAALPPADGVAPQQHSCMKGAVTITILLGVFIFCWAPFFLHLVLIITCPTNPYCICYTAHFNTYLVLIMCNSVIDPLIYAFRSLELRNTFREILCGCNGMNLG
T3 sequence (P32245 whole entry): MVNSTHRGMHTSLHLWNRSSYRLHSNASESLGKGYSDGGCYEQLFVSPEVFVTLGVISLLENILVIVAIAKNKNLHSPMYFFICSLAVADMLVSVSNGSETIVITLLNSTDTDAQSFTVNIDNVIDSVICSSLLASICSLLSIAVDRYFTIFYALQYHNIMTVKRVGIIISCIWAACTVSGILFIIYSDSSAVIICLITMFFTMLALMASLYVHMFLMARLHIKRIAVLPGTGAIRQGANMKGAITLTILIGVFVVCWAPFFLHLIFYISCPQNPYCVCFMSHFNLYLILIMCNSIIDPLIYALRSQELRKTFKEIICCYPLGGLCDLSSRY
T4 sequence (P33032 whole entry): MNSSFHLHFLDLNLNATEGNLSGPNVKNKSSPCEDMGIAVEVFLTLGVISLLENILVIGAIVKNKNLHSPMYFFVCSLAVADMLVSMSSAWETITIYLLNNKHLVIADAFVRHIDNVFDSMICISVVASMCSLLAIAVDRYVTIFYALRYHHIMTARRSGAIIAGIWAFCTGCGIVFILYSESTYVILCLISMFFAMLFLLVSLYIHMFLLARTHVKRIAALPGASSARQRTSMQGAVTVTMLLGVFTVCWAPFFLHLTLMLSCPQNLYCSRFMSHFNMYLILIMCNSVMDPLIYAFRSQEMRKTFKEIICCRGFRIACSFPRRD

As a reminder, the pA2 is a measure of antagonist potency on a negative log scale. Read a high pA2 as a more potent antagonist. For the compound `N=C(N)NCCC[C@@H]1NC(=O)[C@H](Cc2ccc3ccccc3c2)NC(=O)[C@H](Cc2cnc[nH]2)NC(=O)c2cc([N+](=O)[O-])ccc2SC[C@@H](C(N)=O)NC(=O)[C@H](Cc2c[nH]c3ccccc23)NC1=O`, the result (in experiment [1]; on Melanocortin receptor 4 [4]; at Melanocortin receptor 5 [6]) was inactive. The Activity was 0% in experiment [2], 21% on Melanocortin receptor 3 [3], 0% at Melanocortin receptor 4 [5] and 0% at Melanocortin receptor 5 [7]. At Melanocortin receptor 5 [8], this compound displayed a pA2 of 8.3.

In general, IC50 refers to the concentration at which inhibition is half-maximal. A high value points to lower potency. Broadly, the EC50 is the midpoint of the concentration-response curve. Regarding `NC(=O)[C@@H]1CSc2ccc([N+](=O)[O-])cc2C(=O)N[C@@H](Cc2cnc[nH]2)C(=O)N[C@@H](Cc2ccc3ccccc3c2)C(=O)N[C@@H](CCCN=C(N)N)C(=O)N[C@@H](Cc2c[nH]c3ccccc23)C(=O)N1`, the IC50 in [9] (hek293) is over 2000 nM; at Melanocortin receptor 3 [10] (hek293), over 1000 nM; on Melanocortin receptor 4 [12] (hek293), over 5000 nM; at Melanocortin receptor 5 [13] (hek293), 130 nM. On Melanocortin receptor 3 [11] (hek293), the EC50 came to 50 nM.

On to `NC(=O)[C@@H]1CSc2ccc([N+](=O)[O-])cc2C(=O)N[C@@H](Cc2cnc[nH]2)C(=O)N[C@H](Cc2ccccc2)C(=O)N[C@@H](CCCN=C(N)N)C(=O)N[C@@H](Cc2c[nH]c3ccccc23)C(=O)N1`, for which the IC50 in [9] came out at 3.7 nM; on Melanocortin receptor 3 [10] it was 40 nM; on Melanocortin receptor 4 [12], 47 nM; at Melanocortin receptor 5 [13] it was 190 nM. Also, the EC50 stood at 2 nM in experiment [14], 2 nM on Melanocortin receptor 3 [11], 37 nM at Melanocortin receptor 4 [15] and 44 nM on Melanocortin receptor 5 [16].

With `N=C(N)NCCC[C@@H]1NC(=O)[C@@H](Cc2ccccc2)NC(=O)[C@@H]2CCCN2C(=O)c2cc([N+](=O)[O-])ccc2SC[C@@H](C(N)=O)NC(=O)[C@H](Cc2c[nH]c3ccccc23)NC1=O`, the IC50 was over 1000 nM in experiment [9], 380 nM at Melanocortin receptor 3 [10], over 1000 nM on Melanocortin receptor 4 [12] and 58 nM on Melanocortin receptor 5 [13]. Besides, the result (in experiment [1]; at Melanocortin receptor 4 [4]; on Melanocortin receptor 5 [6]) was inactive. Besides, the Activity in [2] was 0%; at Melanocortin receptor 3 [3], over 100%; at Melanocortin receptor 4 [5], 0%; on Melanocortin receptor 5 [7], 0%. The EC50 on Melanocortin receptor 3 [11] was over 1000 nM.

Consider `N=C(N)NCCC[C@@H]1NC(=O)[C@@H](Cc2ccccc2)NC(=O)[C@H](Cc2cnc[nH]2)NC(=O)c2cc([N+](=O)[O-])ccc2SC[C@@H](C(N)=O)NC(=O)[C@@H](Cc2c[nH]c3ccccc23)NC1=O`, for which the results for the concentration for half-maximal inhibition (IC50) (in experiment [9]; on Melanocortin receptor 4 [12]; on Melanocortin receptor 5 [13]) were 1000 nM, over 1000 nM and over 2000 nM, respectively. The EC50 in experiment [14] turned out to be 100 nM. Further, the Activity in experiment [2] was determined as 105%; at Melanocortin receptor 3 [3], 0%; at Melanocortin receptor 4 [5], 1%; at Melanocortin receptor 5 [7], 0%. The result at Melanocortin receptor 3 [17], at Melanocortin receptor 3 [18], at Melanocortin receptor 4 [4] and on Melanocortin receptor 5 [6] was inactive.

`NC(=O)[C@@H]1CSc2ccc([N+](=O)[O-])cc2C(=O)N[C@@H](Cc2cnc[nH]2)C(=O)N[C@H](Cc2ccccc2)C(=O)N[C@@H](CCCN=C(N)N)C(=O)N[C@@H](Cc2ccc3ccccc3c2)C(=O)N1`: the IC50 in experiment [9] is 180 nM; at Melanocortin receptor 3 [10], 610 nM; on Melanocortin receptor 4 [12], over 1000 nM; at Melanocortin receptor 5 [13], 340 nM. Besides, the EC50 in [14] stood at 71 nM; on Melanocortin receptor 3 [11], 56 nM.
